Measurements: publication PMC5900894 (Chemmedchem, 2018)

What was measured:
[1] = DOSY NMR diffusion coefficient / aggregation; type: physicochemical; conditions: FP7 500 μM alone, 310 K, 10 % DMSO in PBS 100 mM pH 5.5
Procedure, shortened: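 Test glycolipid was diluted from a 50 mM DMSO stock into 100 mM PBS pH 5.5 (final DMSO 10 %) and examined at 500 μM by DOSY NMR. Spectra were recorded on the glycolipid alone, then after stepwise peptide additions up to [peptide]/[glycolipid] molar ratios of 0.06 or 0.1. Peptides came from 20 mM DMSO stocks.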

[2] = tested on: human peripheral blood mononuclear cells; experiment: IL‐1β production in LPS‐stimulated human PBMCs; type: cell-based; conditions: pre‐incubated 30 min, LPS 100 ng mL^−1, overnight; tested 0.1, 1, 5, 10 μM
Procedure, shortened: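 PBMCs came from buffy coats diluted 1:1 in PBS and separated by density gradient centrifugation. Cells were washed, checked for viability with 0.1 % trypan blue, and resuspended in RPMI 1640 with 10 % FBS, penicillin and streptomycin in U-bottom wells. Test glycolipid alone or its 1:1 mix with peptide (0.1, 1, 5, 10 μM) was added 30 min before smooth LPS (100 ng mL⁻¹). IL-1β release was the read-out.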

- D (diffusion coefficient of FP7) [1]: 6.31×10^−11 m^2 s^−1
SMILES: CCCCCCCCCCCCCC(=O)N[C@H]1[C@@H](OP(=O)(O)O)O[C@H](CO)[C@@H](OP(=O)(O)O)[C@@H]1OC(=O)CCCCCCCCCCCCC [FP7]
- concentration halving the amount of IL‐1β released [2]: 5 µM
